# Measurements from different studies.
# Lines come from different studies, so protocols differ.
# GSK3B: Glycogen synthase kinase-3 beta (GSK3B, Homo sapiens, UniProt P49841)
# PTGS2: Prostaglandin G/H synthase 2 (PTGS2, Ovis aries, UniProt P79208)
# PDK2: [Pyruvate dehydrogenase (acetyl-transferring)] kinase isozyme 2, mitochondrial (PDK2, Homo sapiens, UniProt Q15119)
# AVPR1A: Vasopressin V1a receptor (AVPR1A, Homo sapiens, UniProt P37288)
target,assay,system,conditions,inhibition,Structure (SMILES)
GSK3B,"enzyme activity, inhibitor, ADP detection",,100 µM,75.3%,CC(=O)NCCc1ccc(O)c(-c2c(O)c(O)c3c(c2O)C(=O)c2c(cc(O)c(C(=O)O)c2C(=O)O)C3=O)c1
PTGS2,"enzyme activity, inhibitor, absorbance",,50 µM,57.5%,C[C@@H]1O[C@@H](OC[C@H]2O[C@@H](O[C@H]3[C@H](Oc4c(-c5ccc(O)cc5)oc5cc(O)cc(O)c5c4=O)O[C@H](CO)[C@@H](O)[C@@H]3O)[C@H](O)[C@@H](O)[C@@H]2O)[C@H](O)[C@H](O)[C@H]1O
GSK3B,"enzyme activity, inhibitor, ADP detection",,100 µM,28.2%,CC[C@H]1C(=O)OC[C@@H]1Cc1cncn1C.O=[N+]([O-])O
"Phosphatidylinositol 4-kinase type 2-beta (PI4K2B, Homo sapiens, UniProt Q8TCG2)","enzyme activity, inhibitor",,10 µM,-11%,O=C(CSc1nc2nccnc2c(=O)n1CCc1ccccc1)Nc1nccs1
PDK2,"enzyme activity, inhibitor",,1 µM,17%,CN1CC(Oc2cnc(C#N)cc2-c2ccn3nc(NC(=O)C4CC4)cc3c2)C1
"Protein arginine N-methyltransferase 8 (PRMT8, Homo sapiens, UniProt Q9NR22)","enzyme activity, inhibitor",,1 µM,9%,CCN(c1cc(C#CCN2CCOCC2)cc(C(=O)NCc2c(C)cc(C)[nH]c2=O)c1C)[C@H]1CC[C@H](N(C)CCOC)CC1
GSK3B,"enzyme activity, inhibitor, ADP detection",,100 µM,14%,C[C@@H]1CN(c2c(F)c(N)c3c(=O)c(C(=O)O)cn(C4CC4)c3c2F)C[C@H](C)N1
AVPR1A,cell-free assay,,10 µM,-0.8%,COc1cc(NC(C)=O)c(Cl)cc1C(=O)Nc1nccs1
"Protein mono-ADP-ribosyltransferase TIPARP (TIPARP, Homo sapiens, UniProt Q7Z3E1)","enzyme activity, inhibitor",,10 µM,2%,Ic1cccc2cnccc12
"Protein-tyrosine kinase 6 (PTK6, Homo sapiens, UniProt Q13882)","enzyme activity, inhibitor, FRET",,10 µM,6%,CN(C)C1CCN(CC#Cc2nn(C3CCCC3)c3nc(NCc4ccccc4)ncc23)C1 (stereo not shown)
GSK3B,"enzyme activity, inhibitor, ADP detection",,100 µM,27.6%,Cc1[nH]c(=O)c(C#N)cc1-c1ccncc1
PTGS2,"enzyme activity, inhibitor, absorbance",,50 µM,53.8%,C[C@@H]1O[C@@H](OC[C@H]2O[C@@H](Oc3c(-c4ccc(O)cc4)oc4cc(O)cc(O)c4c3=O)[C@H](O[C@@H]3O[C@H](CO)[C@@H](O)[C@H](O)[C@H]3O)[C@@H](O)[C@@H]2O)[C@H](O)[C@H](O)[C@H]1O
GSK3B,"enzyme activity, inhibitor, ADP detection",,100 µM,25.3%,COC(=O)C1=C(C#N)NC(C)=C(C(=O)OC(C)C)C1c1cccc([N+](=O)[O-])c1 (stereo not shown)
"Motilin receptor (MLNR, Homo sapiens, UniProt O43193)",cell-free assay,,10 µM,18.7%,O=C(c1ccc(Cl)cc1)N(Cc1ccccc1)C1CCCCC1
GSK3B,"enzyme activity, inhibitor, ADP detection",,100 µM,40.8%,CCc1cccc2c3c([nH]c12)C(CC)(CC(=O)O)OCC3 (stereo not shown)
"Mitogen-activated protein kinase kinase kinase 5 (MAP3K5, Homo sapiens, UniProt Q99683)","target engagement in cells, inhibitor, chemoproteomics",A-375,50 nM,-33.8%,CCN1CCN(Cc2ccc(NC(=O)c3ccc(C)c(/C=C/c4cnc5[nH]ccc5c4OC)c3)cc2C(F)(F)F)CC1
PDK2,"enzyme activity, inhibitor",,0.1 µM,-2.1%,CC/C(=N\NC(=O)NCc1cccc(O)c1)c1ccc(O)c(C)c1O
PTGS2,"enzyme activity, inhibitor, absorbance",,50 µM,55.1%,O=c1c(O[C@@H]2O[C@H](CO)[C@@H](O)[C@H](O)[C@H]2O)c(-c2ccc(O)cc2)oc2cc(O)cc(O)c12
AVPR1A,cell-free assay,,10 µM,1.2%,Oc1cccc(Nc2nc(-c3ccc(F)cc3F)cs2)c1
